Columns and labels:
[1] = Critical micelle concentration by conductimetry; format: physicochemical
[2] = system: Staphylococcus aureus; assay: Microbiostatic activity against Staphylococcus aureus ATCC 6538 after 24 hrs by turbidimetric method; format: functional; details: ATCC 6538, 24 h
Method in brief: (§1)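 Exponential-phase bacteria are grown overnight on TSA, then overnight at 30 °C in M9G (pH 7.0). Suspension is adjusted to OD660 0.05 (about 5·10^6–5·10^7 cfu/mL), verified by plate count. Automated serial dilutions of agent in deionised water are inoculated and incubated 24 h at 30 °C. MIC is the first concentration without turbidity.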

[3] = system: Pseudomonas aeruginosa; assay: Microbiostatic activity against Pseudomonas aeruginosa ATCC 9027 after 24 hrs by turbidimetric method; format: functional; details: ATCC 9027, 24 h; method in brief: as §1
[4] = system: Aspergillus niger; assay: Microbicidal activity against Aspergillus niger ATCC 6275 after 7 days by microtiter plate method; format: functional; details: ATCC 6275, 168 h
Method in brief: (§2)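 Fungal MIC microplates are kept 7 days. 100 µL from each of the three concentrations above the MIC is subcultured onto agent-free TSA or SDA plates. MLC is the lowest concentration giving no growth.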

[5] = system: Pseudomonas aeruginosa; assay: Microbicidal activity against Pseudomonas aeruginosa ATCC 9027 after 5 days by microtiter plate method; format: functional; details: ATCC 9027, 120 h
Method in brief: (§3)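 Bacterial MIC microtiter plates are held 5 days. For each of the three concentrations above the MIC, 100 µL is plated on TSA or SDA plates. MLC is the first concentration showing no growth after subculture.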

[6] = system: Candida albicans; assay: Microbiostatic activity against Candida albicans ATCC 10231 after 72 hrs by turbidimetric method; format: functional; details: ATCC 10231, 72 h
Method in brief: (§4)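 Turbidimetric broth microdilution: automated serial dilutions of agent in sterile deionised water, then inoculation. Spores come from 5–7 day SDA cultures at 25 °C, harvested in M9G (pH 5.0) and gauze-filtered to remove mycelium. Inoculum is set to 5·10^6–5·10^7 spores/mL by counting cell. Incubation is 72 h at 25 °C. MIC is the first concentration with no turbidity.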

[7] = system: Aspergillus niger; assay: Microbiostatic activity against Aspergillus niger ATCC 6275 after 72 hrs by turbidimetric method; format: functional; details: ATCC 6275, 72 h; method in brief: as §4
[8] = system: Staphylococcus aureus; assay: Microbicidal activity against Staphylococcus aureus ATCC 6538 after 5 days by microtiter plate method; format: functional; details: ATCC 6538, 120 h; method in brief: as §3
[9] = system: Candida albicans; assay: Microbicidal activity against Candida albicans ATCC 10231 after 7 days by microtiter plate method; format: functional; details: ATCC 10231, 168 h; method in brief: as §2

| SMILES | CMC [1] | MIC [2] [µM] | MIC [3] [µM] | MIC [6] [µM] | MIC [7] [µM] | MLC [4] [µM] | MLC [5] [µM] | MLC [8] [µM] | MLC [9] [µM] |
| --- | --- | --- | --- | --- | --- | --- | --- | --- | --- |
| C=CC(=O)OCC[N+](C)(C)CCCCCCCCCCCCCC.[Br-] | 2.99 mM | 178 | 112 | 18.1 | 178 | 232 | 114 | 232 | 18.4 |
| C=CC(=O)OCC[N+](C)(C)CCCCCCCCCCCC.[Br-] | 6.45 mM | 71.1 | 71.1 | 63.8 | 63.8 | 63.8 | 71.1 | 71.1 | 63.8 |
| C=CC(=O)OCCCCCCCCCCC[N+](C)(C)CCCCCCCCCC.[Br-] | 2.79 mM | 64.8 | 79.9 | 19 | 19 | 19.3 | 188 | 72.6 | 30.4 |
| C=CC(=O)OCCCCCCCCCCC[N+](C)(C)CCCCCCCCCCCC.[Br-] | 9.66 ×10⁻⁴ mol/L | 34.7 | 58.4 | 14.8 | 14.8 | 14.8 | 64.7 | 34.7 | 15.4 |
| C=CC(=O)OCCCCCCCCCCC[N+](C)(C)Cc1ccccc1.[Br-] | 3.34 ×10⁻² mol/L | 244 | 154 | 154 | 154 | 238 | 447 | 306 | 447 |

More lines, main results first:

| CMC [1] | MIC [2] [µM] | MIC [3] [µM] | MIC [6] [µM] | MIC [7] [µM] | SMILES | MLC [4] [µM] | MLC [5] [µM] | MLC [8] [µM] | MLC [9] [µM] |
| --- | --- | --- | --- | --- | --- | --- | --- | --- | --- |
| 1.66 ×10⁻⁴ mol/L | 209 | 132 | 27.1 | 31.4 | C=CC(=O)OCCCCCCCCCCC[N+](C)(C)CCCCCCCCCCCCCCCC.[Br-] | 40.4 | 317 | 274 | 40.4 |
| 1.95 mM | 275 | 237 | 24 | 237 | C=CC(=O)OCC[N+](C)(C)CCCCCCCCCCCCCCCC.[Br-] | 283 | 283 | 283 | 24.7 |
| 1.16 ×10⁻² mol/L | 356 | 356 | 278 | 175 | C=CC(=O)OCC[N+](C)(C)CCCCCCCCCC.[Br-] | 280 | 416 | 359 | 359 |
| 4.6 ×10⁻² mol/L | > 2000 | > 2000 | > 2000 | 507 | C=CC(=O)OCC[N+](C)(C)Cc1ccccc1.[Br-] | 600 | > 2000 | > 2000 | > 2000 |
| 4.68 ×10⁻⁴ mol/L | 104 | 44.8 | 16.8 | 24.9 | C=CC(=O)OCCCCCCCCCCC[N+](C)(C)CCCCCCCCCCCCCC.[Br-] | 24.9 | 103 | 164 | 16.8 |
